Experiment [1] concerns the target T1, Cathepsin D (Homo sapiens, UniProt P07339). Put plainly: Inhibition of human liver cathepsin D. An outline of the steps: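 Human liver cathepsin D activated 20 min at 37 °C in 100 mM sodium acetate pH 4.5, 10% glycerol, 0.01% Tween 20. Inhibitor serially diluted in DMSO (1% final) added before 3 µM DABCYL-Glu-Arg-Nle-Phe-Leu-Ser-Phe-Pro-EDANS; fluorescence increase read over 10 min. IC50 from Langmuir isotherm assuming competitive inhibition, converted to Ki via IC50/(1+[S]/Km); top concentration limited to 10.0 µM by inhibitor fluorescence.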

Experiment [2] addresses Protease (Human immunodeficiency virus 1, UniProt Q9YQ12). Put plainly: Inhibition of HIV1 protease. The method, boiled down:
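Recombinant HIV-1 protease expressed in E. coli; Ki from fluorometric assay, two independent measurements; a reference inhibitor included to check variability, standard deviation ±50% of mean.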

In experiment [3] the target is T1, Cathepsin D. Kind of experiment: Ratio of compound Ki to KNI-10006 Ki for human liver cathepsin D.
For experiment [4], the system named is Human immunodeficiency virus 1. Put plainly: Antiviral activity against HIV1 replication in infected cells. Type of experiment: functional, organism-based.
A short description of experiment [5]: Inhibition of Plasmodium falciparum plasmepsin-4. An outline of the steps: (§1)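 Self-activated in 0.1 M sodium acetate pH 4.5, 37 °C, 5 min. Chromogenic substrate hydrolysis followed spectrophotometrically; Michaelis-Menten curves at ≥5 substrate levels with no inhibitor and two inhibitor concentrations, fitted together for Ki.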
Experiment [6] is described as follows: Inhibition of Plasmodium falciparum plasmepsin-4 expressed in Escherichia coli BL21 (DE3) by spectrophotometric assay with chromogenic substrate.
Experiment [7] is described as follows: Inhibition of Plasmodium ovale plasmepsin-4 expressed in Escherichia coli BL21 (DE3) by spectrophotometric assay with chromogenic substrate.
In experiment [8] the target is Plasmepsin II (Plasmodium falciparum, UniProt P46925). Put plainly: Inhibition of Plasmodium falciparum plasmepsin-2 expressed in Escherichia coli BL21 (DE3) by spectrophotometric assay with chromogenic substrate.
Chain of Plasmepsin II (P46925 whole entry): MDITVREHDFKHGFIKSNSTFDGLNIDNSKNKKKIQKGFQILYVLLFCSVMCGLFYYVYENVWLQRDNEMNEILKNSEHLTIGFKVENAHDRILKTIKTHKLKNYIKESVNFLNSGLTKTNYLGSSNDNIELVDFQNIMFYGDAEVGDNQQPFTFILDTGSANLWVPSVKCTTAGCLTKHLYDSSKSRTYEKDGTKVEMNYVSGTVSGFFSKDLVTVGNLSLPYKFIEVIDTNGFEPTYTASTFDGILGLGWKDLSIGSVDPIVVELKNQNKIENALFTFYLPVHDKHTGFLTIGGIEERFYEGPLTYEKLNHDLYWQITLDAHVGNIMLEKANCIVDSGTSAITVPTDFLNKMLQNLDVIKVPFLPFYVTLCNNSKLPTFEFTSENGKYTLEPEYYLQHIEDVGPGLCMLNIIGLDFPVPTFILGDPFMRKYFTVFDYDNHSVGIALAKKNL
For experiment [9], the target named is Aspartic protease PM4 (Plasmodium vivax, UniProt O60989). Kind of experiment: Inhibition of Plasmodium vivax plasmepsin-4 expressed in Escherichia coli BL21 (DE3) by spectrophotometric assay with chromogenic substrate.
Chain of Aspartic protease PM4 (O60989 whole entry): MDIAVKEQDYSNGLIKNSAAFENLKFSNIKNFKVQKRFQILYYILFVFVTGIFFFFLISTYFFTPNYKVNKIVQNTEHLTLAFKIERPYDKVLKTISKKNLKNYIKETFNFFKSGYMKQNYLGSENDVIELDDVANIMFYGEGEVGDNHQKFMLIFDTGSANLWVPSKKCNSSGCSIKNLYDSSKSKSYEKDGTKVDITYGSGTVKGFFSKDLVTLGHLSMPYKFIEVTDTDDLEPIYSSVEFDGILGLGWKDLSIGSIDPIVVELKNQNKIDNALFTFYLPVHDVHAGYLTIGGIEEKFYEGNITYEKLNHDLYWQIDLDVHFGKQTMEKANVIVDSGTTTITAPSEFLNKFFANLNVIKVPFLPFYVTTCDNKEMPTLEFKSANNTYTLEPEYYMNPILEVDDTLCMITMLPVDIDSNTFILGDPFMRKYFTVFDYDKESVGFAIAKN
The nature of experiment [10]: Inhibition of Plasmodium malariae plasmepsin-4 expressed in Escherichia coli BL21 (DE3) by spectrophotometric assay with chromogenic substrate.
Experiment [11] has as its target Beta-secretase 1 (Homo sapiens) (UniProt P56817). Put plainly: Inhibition of human BACE1 at < 10 uM.
In experiment [12] the test system is Human immunodeficiency virus 1. Kind of experiment: Antiviral activity against HIV1 3B infected in human MT4 cells. The format is functional, organism-based. Conditions: Human immunodeficiency virus 1, 3B.
Experiment [13] can be described thus: Inhibition of Plasmodium malariae plasmepsin-4. The method, boiled down: as §1
The nature of experiment [14]: Selectivity ratio of Ki for human liver cathepsin D to Ki for Plasmodium falciparum plasmepsin-2 expressed in Escherichia coli BL21 (DE3).
Experiment [15] has as its target Plasmepsin III (Plasmodium falciparum, UniProt Q9Y006). Kind of experiment: Inhibition of Plasmodium falciparum histo-aspartyl protease.
For experiment [16], the target named is Plasmepsin I (Plasmodium falciparum, UniProt P39898). Put plainly: Inhibition of Plasmodium falciparum plasmepsin-1.
Chain of Plasmepsin I (P39898 whole entry): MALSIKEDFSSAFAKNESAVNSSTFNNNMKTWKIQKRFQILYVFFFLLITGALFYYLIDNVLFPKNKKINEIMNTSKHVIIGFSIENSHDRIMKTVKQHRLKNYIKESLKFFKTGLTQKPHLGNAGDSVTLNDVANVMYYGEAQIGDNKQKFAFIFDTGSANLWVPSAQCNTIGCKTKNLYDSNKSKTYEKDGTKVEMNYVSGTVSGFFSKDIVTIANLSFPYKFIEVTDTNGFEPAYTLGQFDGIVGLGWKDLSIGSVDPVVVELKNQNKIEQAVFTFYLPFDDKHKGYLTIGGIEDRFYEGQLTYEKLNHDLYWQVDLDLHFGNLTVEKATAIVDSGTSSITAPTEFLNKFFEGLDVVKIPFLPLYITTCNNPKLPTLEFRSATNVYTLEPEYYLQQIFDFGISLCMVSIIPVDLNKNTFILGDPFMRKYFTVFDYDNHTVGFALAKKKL
In experiment [17] the test system is Plasmodium falciparum. Put plainly: Antiplasmodial activity against Plasmodium falciparum infected in erythrocyte culture. The format is functional, organism-based.

Activity calls are given as the source filed them. No cut-off for these calls is given here. Bounds are passed on as bounds.

T1 sequence (P07339 65-162 limits assumed): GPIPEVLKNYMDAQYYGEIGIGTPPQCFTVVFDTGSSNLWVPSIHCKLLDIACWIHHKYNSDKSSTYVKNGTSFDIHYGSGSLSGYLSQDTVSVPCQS
T1 sequence (P07339 169-412 limits assumed): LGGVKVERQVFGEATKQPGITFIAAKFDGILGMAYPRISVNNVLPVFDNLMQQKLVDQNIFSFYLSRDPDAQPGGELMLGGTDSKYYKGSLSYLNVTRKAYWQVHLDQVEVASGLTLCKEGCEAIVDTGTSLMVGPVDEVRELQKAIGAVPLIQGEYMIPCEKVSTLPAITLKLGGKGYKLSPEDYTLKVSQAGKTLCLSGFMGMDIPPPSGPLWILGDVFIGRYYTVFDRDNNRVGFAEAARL
Chain of Beta-secretase 1 (Homo sapiens) (P56817 whole entry): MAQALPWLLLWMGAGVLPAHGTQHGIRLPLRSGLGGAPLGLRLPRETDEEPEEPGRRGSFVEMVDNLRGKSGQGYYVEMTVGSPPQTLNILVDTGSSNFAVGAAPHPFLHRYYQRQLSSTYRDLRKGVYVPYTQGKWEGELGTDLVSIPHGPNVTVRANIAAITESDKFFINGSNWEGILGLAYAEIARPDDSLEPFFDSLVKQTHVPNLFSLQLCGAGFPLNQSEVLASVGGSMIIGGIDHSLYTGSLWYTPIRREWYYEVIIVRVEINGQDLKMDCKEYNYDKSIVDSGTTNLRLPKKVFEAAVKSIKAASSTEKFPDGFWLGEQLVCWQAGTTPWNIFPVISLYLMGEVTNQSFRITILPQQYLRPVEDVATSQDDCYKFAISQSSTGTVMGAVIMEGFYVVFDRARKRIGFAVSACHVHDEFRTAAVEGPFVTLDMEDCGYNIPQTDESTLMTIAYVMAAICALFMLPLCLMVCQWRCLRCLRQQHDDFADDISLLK
Chain of Protease (Q9YQ12 whole entry): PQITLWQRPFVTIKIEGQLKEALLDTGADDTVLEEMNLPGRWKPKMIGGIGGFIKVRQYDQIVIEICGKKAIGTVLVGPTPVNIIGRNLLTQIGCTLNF
Chain of Plasmepsin III (Q9Y006 whole entry): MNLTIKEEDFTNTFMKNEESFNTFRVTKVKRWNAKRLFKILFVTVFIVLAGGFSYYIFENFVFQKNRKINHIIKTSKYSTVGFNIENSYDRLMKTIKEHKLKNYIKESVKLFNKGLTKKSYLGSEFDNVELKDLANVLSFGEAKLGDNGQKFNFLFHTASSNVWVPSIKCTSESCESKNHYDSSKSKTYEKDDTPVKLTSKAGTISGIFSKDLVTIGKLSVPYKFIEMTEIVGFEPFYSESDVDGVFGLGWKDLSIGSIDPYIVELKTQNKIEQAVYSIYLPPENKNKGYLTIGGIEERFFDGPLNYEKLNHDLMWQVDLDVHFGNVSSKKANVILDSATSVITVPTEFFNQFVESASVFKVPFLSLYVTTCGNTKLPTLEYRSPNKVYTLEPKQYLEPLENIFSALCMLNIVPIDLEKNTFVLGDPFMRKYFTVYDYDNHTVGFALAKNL

In general, Ki refers to the dissociation constant of the complex between target and ligand, obtained from inhibition or displacement. High values mean lower affinity, low ones higher affinity. For `Cc1cccc(C)c1OCC(=O)NCC(O)(CCc1ccccc1)C(=O)N[C@@H](Cc1ccccc1)C(=O)N[C@H]1c2ccccc2C[C@H]1O` (stereo in doubt; (B)-20) [listing 1 of 2 here], the Ki in [1] was greater than 10000 nM; in [2] it was 1000 nM.
Regarding `Cc1cccc(C)c1OCC(=O)NCC(O)(CCc1ccccc1)C(=O)N1CCC[C@H]1C(=O)N[C@H]1c2ccccc2C[C@H]1O` (stereo in doubt; (B)-19) [listing 1 of 2 here], in [3], the Ratio Ki is 5000.
One may read the EC50 as the concentration giving half of the maximal effect. The low end stands for an effect from little substance, the high end for a need for much substance. Regarding `COC(=O)N[C@H](C(=O)NN(Cc1ccccc1)C[C@@](O)(Cc1ccccc1)C(=O)N[C@H]1c2ccccc2C[C@H]1O)C(C)(C)C`, a half-maximal effect in experiment [4] (EC50) was put at 1900 nM. Also, the Ki in experiment [2] turned out to be 6 nM; in [5], 12000 nM.
As to `Cc1cccc(C)c1OCC(=O)NCC(O)(CCc1ccccc1)C(=O)N[C@@H](Cc1ccccc1)C(=O)N[C@H]1c2ccccc2C[C@H]1O` (stereo in doubt; (A)-20) [listing 1 of 2 here], the inhibitory constant (Ki) in [1] is greater than 10000 nM; in experiment [6], greater than 20000 nM.
For `Cc1cccc(C)c1OCC(=O)NCC(O)(CCc1ccccc1)C(=O)N1CCC[C@H]1C(=O)N[C@H]1c2ccccc2C[C@H]1O` (stereo in doubt; (A)-19) [listing 1 of 2 here], the Ki in [7] is 7200 nM; in experiment [1], greater than 10000 nM; in experiment [6] it was 30200 nM; in [8], greater than 20000 nM; in experiment [9], 2200 nM; in [10] it was 14500 nM.
For `Cc1cccc(C)c1OCC(=O)NC[C@](O)(Cc1ccccc1)C(=O)N1CSC(C)(C)[C@H]1C(=O)N[C@H]1c2ccccc2C[C@H]1O`, the Ratio Ki in experiment [3] turned out to be 5000. In addition, the Ki was 530 nM in experiment [7]; greater than 10000 nM in [1]; 720 nM in [6]; greater than 20000 nM in experiment [8]; 190 nM in experiment [9]; 250 nM in experiment [10]. The outcome in experiment [11] was inactive.
For the compound `Cc1cccc(C)c1OCC(=O)NC[C@@](O)(Cc1ccccc1)C(=O)N1CSC(C)(C)[C@@H]1C(=O)N[C@H]1c2ccccc2C[C@H]1O`, the Ratio Ki in experiment [3] is 5000. Further, the Ki in experiment [7] is 1300 nM; in [1], greater than 10000 nM; in [6] it was 1700 nM; in experiment [8], 830 nM; in experiment [9] it was 160 nM; in experiment [10] it was 210 nM. In addition, the outcome in experiment [11] was inactive.
On to `Cc1cccc(C)c1OCC(=O)NC[C@@](O)(CCc1ccccc1)C(=O)N1CSC(C)(C)[C@H]1C(=O)N[C@H]1c2ccccc2C[C@H]1O`, for which, in [3], the Ratio Ki is 5000. Further, the Ki was 4500 nM in experiment [7]; greater than 10000 nM in experiment [1]; 3100 nM in experiment [6]; 1400 nM in [8]; 370 nM in [9]; 7900 nM in [10]. The EC50 in [12] was found to be 6400 nM.
For `Cc1cccc(C)c1OCC(=O)NC[C@](O)(CCc1ccccc1)C(=O)N1CSC(C)(C)[C@H]1C(=O)N[C@H]1c2ccccc2C[C@H]1O`, in [3], the Ratio Ki is 5000. The inhibition constant Ki in [7] is 6500 nM; in [1], greater than 10000 nM; in [6] it was 5500 nM; in experiment [8], 7400 nM; in experiment [9], 2200 nM; in experiment [10] it was greater than 20000 nM.
In experiment [13], `Cc1ccccc1CNC(=O)[C@H]1N(C(=O)[C@@H](O)[C@H](Cc2ccccc2)NC(=O)c2cccc(O)c2C)CSC1(C)C` registered a Ki of 110 nM.
What is called IC50 is the concentration needed to halve the response being measured. Read a low IC50 as greater potency. Turning to `Cc1cccc(C)c1OCC(=O)N[C@@H](Cc1ccccc1)[C@H](O)C(=O)N1CSC(C)(C)[C@H]1C(=O)N[C@H]1c2ccccc2C[C@H]1O`, the Ratio Ki in [14] turned out to be 4. Also, the IC50 turned out to be 690 nM in experiment [15], 280 nM in experiment [16], 15 nM in [5] and 6800 nM in experiment [17]. Moreover, the Ki in experiment [1] worked out at 2 nM.
As to `Cc1cccc(C)c1OCC(=O)NCC(O)(CCc1ccccc1)C(=O)N1CCC[C@H]1C(=O)N[C@H]1c2ccccc2C[C@H]1O` (stereo in doubt; (B)-19) [listing 2 of 2 here], the inhibition constant (Ki) in experiment [7] was 10300 nM; in experiment [6], 26900 nM; in experiment [8], greater than 20000 nM; in [9], 1300 nM; in experiment [10], 13000 nM.
Regarding `Cc1cccc(C)c1OCC(=O)NC[C@](O)(Cc1ccccc1)C(=O)N1CSC(C)(C)[C@@H]1C(=O)N[C@H]1c2ccccc2C[C@H]1O`, the Ratio Ki in experiment [3] was determined as 5000. The Ki in experiment [7] was 610 nM; in experiment [1], greater than 10000 nM; in [6], 1700 nM; in [8], 1700 nM; in experiment [9] it was 120 nM; in experiment [10], 420 nM. This compound also showed a Ki in experiment [2] of 670 nM. Also, in experiment [11], the result was inactive.
For `Cc1cccc(C)c1OCC(=O)NC[C@@](O)(Cc1ccccc1)C(=O)N1CSC(C)(C)[C@H]1C(=O)N[C@H]1c2ccccc2C[C@H]1O`, the Ratio Ki in [3] was 5000. Also, the Ki in [7] is 110 nM; in experiment [1], greater than 10000 nM; in experiment [6] it was 700 nM; in experiment [8], greater than 20000 nM; in [9] it was 160 nM; in [10] it was 260 nM. In addition, the outcome in experiment [11] was inactive.
In the case of `Cc1cccc(C)c1OCC(=O)NCC(O)(CCc1ccccc1)C(=O)N[C@@H](Cc1ccccc1)C(=O)N[C@H]1c2ccccc2C[C@H]1O` (stereo in doubt; (A)-20) [listing 2 of 2 here], the Ratio Ki in experiment [3] stood at 5000. The outcome in experiment [11] was inactive.
Consider `COC(=O)N[C@H](C(=O)NN(Cc1ccccc1)C[C@](O)(Cc1ccccc1)C(=O)N[C@H]1c2ccccc2C[C@H]1O)C(C)(C)C`, for which the EC50 in experiment [4] is greater than 10000 nM. The Ki in [2] is 2200 nM; in experiment [5], 48000 nM.
Take `Cc1cccc(C)c1OCC(=O)NCC(O)(CCc1ccccc1)C(=O)N[C@@H](Cc1ccccc1)C(=O)N[C@H]1c2ccccc2C[C@H]1O` (stereo in doubt; (B)-20) [listing 2 of 2 here]: in experiment [3], the Ratio Ki is 5000. Moreover, the outcome in [11] was inactive.
On to `Cc1cccc(C)c1OCC(=O)NCC(O)(CCc1ccccc1)C(=O)N1CCC[C@H]1C(=O)N[C@H]1c2ccccc2C[C@H]1O` (stereo in doubt; (A)-19) [listing 2 of 2 here], for which the Ratio Ki in experiment [3] was 5000.
Take `Cc1cccc(C)c1OCC(=O)NC[C@](O)(CCc1ccccc1)C(=O)N1CSC(C)(C)[C@@H]1C(=O)N[C@H]1c2ccccc2C[C@H]1O`: in [3], the Ratio Ki was determined as 5000. Also, the Ki in [7] was 880 nM; in [1] it was greater than 10000 nM; in experiment [6] it was 10700 nM; in [8], 7600 nM; in experiment [9] it was 340 nM; in [10], 1600 nM.
As to `Cc1cccc(C)c1OCC(=O)NC[C@@](O)(CCc1ccccc1)C(=O)N1CSC(C)(C)[C@@H]1C(=O)N[C@H]1c2ccccc2C[C@H]1O`, the Ratio Ki in experiment [14] is greater than 20000; in [3], 5000. Moreover, the Ki in experiment [7] is 1000 nM; in experiment [1], greater than 10000 nM; in [6], 6300 nM; in experiment [8] it was 440 nM; in experiment [9], 390 nM; in experiment [10], 1100 nM.

The record behind these values is ChEMBL document CHEMBL1154121, “alpha-Substituted norstatines as the transition-state mimic in inhibitors of multiple digestive vacuole malaria aspartic proteases” (Bioorg Med Chem, 2009).
